Experimental data as given in BindingDB's records for doi:10.1016/j.ejmech.2019.111611 (The University of Queensland, 2019).

These molecules were tested against T1, Fe(3+)-Zn(2+) purple acid phosphatase (Phaseolus vulgaris, UniProt P80366) (assay: Competitive inhibition of red kidney bean PAP using varying levels of pNPP as substrate measured at pH 6.2 by UV-vis spectrophotometric analysis).
T1 sequence (P80366 whole entry): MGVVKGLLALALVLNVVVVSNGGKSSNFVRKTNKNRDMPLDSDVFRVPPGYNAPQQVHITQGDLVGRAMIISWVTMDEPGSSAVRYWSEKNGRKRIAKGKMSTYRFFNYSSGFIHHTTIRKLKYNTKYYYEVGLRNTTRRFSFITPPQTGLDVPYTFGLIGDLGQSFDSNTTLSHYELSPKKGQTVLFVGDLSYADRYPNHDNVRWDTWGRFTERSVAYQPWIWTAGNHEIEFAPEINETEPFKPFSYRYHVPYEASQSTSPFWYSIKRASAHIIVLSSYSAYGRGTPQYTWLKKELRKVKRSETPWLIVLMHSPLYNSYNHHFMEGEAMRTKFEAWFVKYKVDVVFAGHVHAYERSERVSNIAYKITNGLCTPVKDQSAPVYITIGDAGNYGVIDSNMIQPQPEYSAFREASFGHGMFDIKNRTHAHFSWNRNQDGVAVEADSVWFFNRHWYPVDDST
How it was run: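 Red kidney bean PAP (rkbPAP), purified, at 8.4 nM. p-NPP 1–15 mM in 0.1 M MES pH 6.2 with 25% DMSO, 25 °C. p-Nitrophenol formation followed at 405 nm (Δε 1834.4 mol−1 L cm−1). Inhibitor concentration varied; competitive constant Kic from non-linear regression using a general inhibition equation.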
A Ki of 4500 nM was found for `CCCCCCCCCCCCOC(c1cccc2ccccc12)P(=O)(O)O` (stereo unspecified) in this work. A Ki of 400 nM was found for `CCCCCCCCCCCCCCCCOC(c1cccc2ccccc12)P(=O)(O)O` (stereo unspecified) in this work. A Ki of 500 nM was found for `CCCCCCCCCCCCCCCCCCOC(c1cccc2ccccc12)P(=O)(O)O` (stereo unspecified) in this work. A Ki of 14000 nM was found for `CCCCCCCCCCCCCCCCCCCCCCOC(c1cccc2ccccc12)P(=O)(O)O` (stereo unspecified) in this work. A Ki of 200 nM was found for `CCCCCCCCCCCCCCOC(c1cccc2ccccc12)P(=O)(O)O` (stereo unspecified) in this work. A Ki of 800 nM was found for `CCCCCCCCCCCCCCCCCCCCOC(c1cccc2ccccc12)P(=O)(O)O` (stereo unspecified) in this work.
